Test [1] concerns the target T1, Leucine-rich repeat serine/threonine-protein kinase 2 (Homo sapiens, UniProt Q5S007). The test is described as follows: Inhibition of N-terminal GST-fused human wild type LRRK2 using fluorescein-labeled LRRKtide as substrate preincubated for 15 mins followed by substrate addition and measured after 1 hr by TR-FRET assay. A digest of the protocol: (§1)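 Purified truncated LRRK2, WT or G2019S, at 2 nM nominal was preincubated with inhibitor for 15 min. LRRKtide (0.4 μM) and ATP (25 μM) were then added for 1 h. The reaction was stopped with 10 mM EDTA plus 2 nM Tb-anti-pLRRKtide antibody, and TR-FRET was read. IC50 is the geometric mean of at least two independent experiments.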
(TR-FRET usually uses a lanthanide donor and a delayed reading to cut background.)

In test [2] the target is T2, Leucine-rich repeat serine/threonine-protein kinase 2 (Homo sapiens, UniProt Q5S007, G2019S). The test is described as follows: Inhibition of human LRRK2 G2019S mutant expressed in HEK293 cells assessed as reduction in pSer935 phosphorylation incubated for 2 hrs by immunoblotting analysis. The format is cell-based. A digest of the protocol: (§2)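 HEK293 cells stably expressing WT or G2019S LRRK2 (100 000/well, EMEM with 1% FBS) were dosed about 24 h after plating, for 2 h. They were lysed in 1% SDS Tris buffer with protease and phosphatase inhibitors, and lysates were heated at 65 °C for 10 min. pThr73-Rab10, total Rab10, pS935 and total LRRK2 were quantified by immunoblot. IC50 is the geometric mean of at least two independent experiments.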
Background: A western blot detects proteins with antibodies after separation by electrophoresis.

For test [3], the species on record is Homo sapiens. The test is described as follows: Selectivity ratio of IC50 for inhibition human wild type LRRK2 expressed in human HEK293 assessed as Rab10 substrate phosphorylation at Threonine 73 residue to IC50 for inhibition of human LRRK2 G2019S mutant expressed in human HEK293 assessed as Rab10 substrate phosphorylation at Threonine 73 residue. A digest of the protocol: as §2

The target of test [4] is T1, Leucine-rich repeat serine/threonine-protein kinase 2. The test is described as follows: Inhibition of human wild type LRRK2 expressed in HEK293 cells assessed as reduction in pSer935 phosphorylation incubated for 2 hrs by immunoblotting analysis. The format is cell-based. A digest of the protocol:
as §2

For test [5], the species on record is Homo sapiens. The test is described as follows: Selectivity ratio of IC50 for inhibition of human wild type LRRK2 expressed in HEK293 cells assessed as reduction in pSer935 phosphorylation to IC50 for inhibition of human LRRK2 G2019S mutant expressed in HEK293 cells assessed as reduction in pSer935 phosphorylation. The format is cell-based. A digest of the protocol:
(§3)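 Stably transfected HEK293 cells expressing human WT or G2019S LRRK2 were seeded at 5K/well in DMEM with 1% serum on poly-D-lysine plates. Inhibitor in DMSO was added for 2 h at 37 °C. pS935 was detected by an HTRF kit. IC50 is the geometric mean of at least two independent experiments.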

For test [6], the target named is T2, Leucine-rich repeat serine/threonine-protein kinase 2. The test is described as follows: Inhibition of human LRRK2 G2019S mutant expressed in HEK293 cells assessed as reduction in pSer935 phosphorylation incubated for 2 hrs by HTRF analysis. The class given is cell-based. A digest of the protocol: as §3
For test [7], the species on record is Homo sapiens. The test is described as follows: Selectivity ratio of IC50 for inhibition of human wild type LRRK2 expressed in HEK293 cells assessed as reduction in pS1292 phosphorylation to IC50 for inhibition of human LRRK2 G2019S mutant expressed in HEK293 cells assessed as reduction in pS1292 phosphorylation. The format is cell-based. In outline:
(§4)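 HEK293 cells stably expressing WT or G2019S LRRK2 (30−50K/well, DMEM with 1% serum) were treated for 2 h at 37 °C and lysed with phosphatase inhibitors. LRRK2 was captured on anti-LRRK2-coated MSD plates overnight at 4 °C. Detection used rabbit anti-pS1292 (1:400) and Sulfo-Tag anti-rabbit, with an electrochemiluminescence read-out. IC50 is the geometric mean of at least two independent experiments.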

The target in test [8] is T1, Leucine-rich repeat serine/threonine-protein kinase 2. The test is described as follows: Inhibition human wild type LRRK2 expressed in human HEK293 assessed as Rab10 substrate phosphorylation at Threonine 73 residue incubated for 2 hrs by immunoblotting analysis. The class given is cell-based. In outline: as §2
Test [9] addresses T2, Leucine-rich repeat serine/threonine-protein kinase 2. The test is described as follows: Inhibition of N-terminal GST-fused human LRRK2 G2019S mutant using fluorescein-labeled LRRKtide as substrate preincubated for 15 mins followed by substrate addition and measured after 1 hr by TR-FRET assay. A digest of the protocol: as §1
The target is the same in test [10]. The test is described as follows: Inhibition human LRRK2 G2019S mutant expressed in human HEK293 assessed as Rab10 substrate phosphorylation at Threonine 73 residue incubated for 2 hrs by immunoblotting analysis. The class given is cell-based. A digest of the protocol: as §2
For test [11], the species on record is Homo sapiens. The test is described as follows: Selectivity ratio of IC50 for inhibition of N-terminal GST-fused human wild type LRRK2 to IC50 for inhibition of N-terminal GST-fused human […] mutant. In outline: as §1
For test [12], the target named is T2, Leucine-rich repeat serine/threonine-protein kinase 2. The test is described as follows: Inhibition of human LRRK2 G2019S mutant expressed in HEK293 cells assessed as reduction in pS1292 phosphorylation incubated for 2 hrs by MSD analysis. The class given is cell-based. In outline: as §4
Test [13] is filed under the species Homo sapiens. The test is described as follows: Selectivity ratio of IC50 for inhibition of human wild type LRRK2 expressed in HEK293 cells to IC50 for inhibition of human LRRK2 G2019S mutant expressed in HEK293. The class given is cell-based. In outline: as §2
Test [14] concerns the target T1, Leucine-rich repeat serine/threonine-protein kinase 2. The test is described as follows: Inhibition of human wild type LRRK2 expressed in HEK293 cells assessed as reduction in pSer935 phosphorylation incubated for 2 hrs by HTRF analysis. The class given is cell-based. In outline: as §3
Test [15] shares this target. The test is described as follows: Inhibition of human wild type LRRK2 expressed in HEK293 cells assessed as reduction in pS1292 phosphorylation incubated for 2 hrs by MSD analysis. The format is cell-based. A digest of the protocol:
as §4

Broadly, the IC50 is the midpoint of a concentration-inhibition curve.

T2 sequence (Q5S007 whole entry G2019S): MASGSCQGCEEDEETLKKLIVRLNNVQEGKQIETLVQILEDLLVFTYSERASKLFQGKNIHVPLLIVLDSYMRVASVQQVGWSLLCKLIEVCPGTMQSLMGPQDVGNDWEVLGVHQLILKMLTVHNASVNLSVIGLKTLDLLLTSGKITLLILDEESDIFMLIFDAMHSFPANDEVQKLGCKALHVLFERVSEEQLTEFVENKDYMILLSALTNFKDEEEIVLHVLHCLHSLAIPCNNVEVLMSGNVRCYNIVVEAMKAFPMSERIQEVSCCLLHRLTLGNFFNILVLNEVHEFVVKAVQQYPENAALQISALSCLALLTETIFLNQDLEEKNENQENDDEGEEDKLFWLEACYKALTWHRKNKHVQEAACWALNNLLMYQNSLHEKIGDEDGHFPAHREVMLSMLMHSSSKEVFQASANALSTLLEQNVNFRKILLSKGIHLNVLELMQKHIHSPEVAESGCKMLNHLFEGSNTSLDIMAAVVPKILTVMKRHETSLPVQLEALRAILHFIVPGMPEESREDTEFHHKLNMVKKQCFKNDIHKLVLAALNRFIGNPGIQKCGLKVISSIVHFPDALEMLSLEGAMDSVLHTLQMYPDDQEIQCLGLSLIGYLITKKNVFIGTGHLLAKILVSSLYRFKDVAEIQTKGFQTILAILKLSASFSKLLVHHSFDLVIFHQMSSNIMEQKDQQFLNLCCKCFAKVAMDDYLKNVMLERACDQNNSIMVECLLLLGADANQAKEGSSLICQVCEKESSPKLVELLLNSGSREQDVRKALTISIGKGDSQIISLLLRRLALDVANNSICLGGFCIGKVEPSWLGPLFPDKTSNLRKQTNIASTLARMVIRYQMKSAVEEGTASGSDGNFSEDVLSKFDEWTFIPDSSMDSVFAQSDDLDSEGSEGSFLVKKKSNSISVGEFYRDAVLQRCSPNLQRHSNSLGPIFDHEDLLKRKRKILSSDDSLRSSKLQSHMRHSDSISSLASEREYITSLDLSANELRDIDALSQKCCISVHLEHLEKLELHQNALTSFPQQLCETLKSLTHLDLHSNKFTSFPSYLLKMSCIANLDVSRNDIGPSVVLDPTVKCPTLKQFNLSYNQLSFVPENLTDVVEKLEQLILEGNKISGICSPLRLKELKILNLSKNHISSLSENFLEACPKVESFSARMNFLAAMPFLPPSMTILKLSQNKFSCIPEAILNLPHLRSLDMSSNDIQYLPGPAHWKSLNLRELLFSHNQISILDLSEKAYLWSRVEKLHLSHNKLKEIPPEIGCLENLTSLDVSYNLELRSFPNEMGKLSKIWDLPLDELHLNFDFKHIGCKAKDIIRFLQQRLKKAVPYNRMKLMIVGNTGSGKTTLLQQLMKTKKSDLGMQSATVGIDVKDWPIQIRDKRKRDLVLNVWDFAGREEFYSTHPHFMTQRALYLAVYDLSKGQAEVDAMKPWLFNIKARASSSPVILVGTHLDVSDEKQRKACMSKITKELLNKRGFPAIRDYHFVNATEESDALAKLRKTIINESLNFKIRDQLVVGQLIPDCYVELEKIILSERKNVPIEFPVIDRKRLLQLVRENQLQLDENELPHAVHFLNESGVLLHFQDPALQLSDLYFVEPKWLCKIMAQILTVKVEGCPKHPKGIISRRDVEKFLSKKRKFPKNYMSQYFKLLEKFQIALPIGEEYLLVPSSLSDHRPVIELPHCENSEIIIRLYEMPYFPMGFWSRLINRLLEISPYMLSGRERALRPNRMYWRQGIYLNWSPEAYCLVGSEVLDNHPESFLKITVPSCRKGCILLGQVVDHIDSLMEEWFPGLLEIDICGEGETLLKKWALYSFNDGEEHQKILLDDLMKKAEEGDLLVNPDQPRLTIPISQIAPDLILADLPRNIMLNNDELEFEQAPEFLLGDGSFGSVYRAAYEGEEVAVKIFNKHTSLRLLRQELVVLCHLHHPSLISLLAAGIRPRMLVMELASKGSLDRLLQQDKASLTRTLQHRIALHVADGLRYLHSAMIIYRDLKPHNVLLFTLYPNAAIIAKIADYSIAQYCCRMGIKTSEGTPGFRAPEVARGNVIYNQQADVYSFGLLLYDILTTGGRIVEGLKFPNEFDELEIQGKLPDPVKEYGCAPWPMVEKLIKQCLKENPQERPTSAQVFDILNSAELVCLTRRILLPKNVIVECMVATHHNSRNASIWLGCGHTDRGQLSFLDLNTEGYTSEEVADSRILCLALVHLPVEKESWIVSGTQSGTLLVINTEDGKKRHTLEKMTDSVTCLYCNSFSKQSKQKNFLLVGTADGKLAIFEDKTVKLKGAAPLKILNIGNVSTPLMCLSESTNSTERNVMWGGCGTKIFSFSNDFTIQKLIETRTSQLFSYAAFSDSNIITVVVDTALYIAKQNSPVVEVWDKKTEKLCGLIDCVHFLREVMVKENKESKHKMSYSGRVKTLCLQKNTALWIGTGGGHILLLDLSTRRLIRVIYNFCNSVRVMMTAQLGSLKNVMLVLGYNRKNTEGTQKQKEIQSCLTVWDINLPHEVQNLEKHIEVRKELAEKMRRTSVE
T1 sequence (Q5S007 whole entry, the tested form may be a part): as the sequence (Q5S007 whole entry G2019S) above, with S2019G counted along it

For the molecule `CC1=C(C(=O)Nc2ccc3[nH]nc(-c4ccnc(N5CCOCC5)c4)c3c2)C(C)(C)n2nnnc2N1C`, the IC50 in test [1] was 0.3 nM; in test [2], 1.5 nM; in [4], 259 nM; in test [6], 1.1 nM; in [8], 473 nM; in test [9], < 0.2 nM. Also, the IC50 came out at 4.7 nM in test [10], 1 nM in test [12], 145 nM in [14] and 33.7 nM in test [15]. Besides, the Ratio IC50 in the test filed under Homo sapiens [3] was 101; in the test filed under Homo sapiens [5] it was 173; in the test filed under Homo sapiens [7], 34; in the test filed under Homo sapiens [11], > 1.5; in the test filed under Homo sapiens [13] it was 132.

As for `CC1=C(C(=O)Nc2ccc3[nH]nc(-c4ccccc4)c3c2)C(C)(C)n2nnnc2N1C`, the IC50 in test [1] is 6.6 nM; in test [2], 2.5 nM; in test [4], 2090 nM; in test [6] it was 3.1 nM; in [8], 3920 nM; in [9], < 0.2 nM. Besides, the IC50 is 11.4 nM in [10], 1.7 nM in test [12], 1060 nM in test [14] and 117 nM in [15]. Further, the Ratio IC50 in the test filed under Homo sapiens [3] is 344; in the test listed under Homo sapiens [5], 837; in the test filed under Homo sapiens [7] it was 71; in the test listed under Homo sapiens [11], > 33; in the test filed under Homo sapiens [13] it was 339.

As to `CC1=C(C(=O)Nc2ccc3[nH]nc(-c4nc5ccccc5[nH]4)c3c2)Cn2nnnc2N1C`, the IC50 is 0.53 nM in [1]; 21 nM in test [6]; < 0.2 nM in test [9]; 21 nM in [12]; 3300 nM in test [14]; 242 nM in test [15]. The results for the Ratio IC50 in the test listed under Homo sapiens [7], in the test filed under Homo sapiens [11] and in the test filed under Homo sapiens [13] were 12, > 2.6 and 157, respectively.

`CC1=C(C(=O)Nc2ccc3[nH]nc(C)c3c2)[C@@H](C)n2nnnc2N1C`: the IC50 in test [1] came to 20 nM; in [2], 106 nM; in test [4], 8740 nM; in test [6], 46.1 nM; in [8], 9740 nM; in test [9], 0.82 nM. For the same molecule, the IC50 in test [10] was determined as 137 nM; in test [12], 19 nM; in test [14], 5220 nM; in test [15], 380 nM. Also, the Ratio IC50 in the test listed under Homo sapiens [3] came out at 71; in the test listed under Homo sapiens [5], 82; in the test listed under Homo sapiens [7], 20; in the test listed under Homo sapiens [11], 24; in the test filed under Homo sapiens [13], 113.

These data come from ChEMBL document CHEMBL5244270, “Selective Inhibitors of G2019S-LRRK2 Kinase Activity” (J Med Chem, 2020).
